# KCNQ1 pot – potentiators or activators of KCNQ1 channel, primary screen, cell-based, thallium flux, high-throughput | Potassium voltage-gated channel subfamily KQT member 1 (Homo sapiens), P51787 | CHO-K1 KCNQ1, thallium flux FluxOR fluorescence; stronger effect = higher value | B-score at 10 µM | 310,000 compounds, 0.35% hits | AID 2648, 2010;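 active = fluorescence ratio B-score, a plate-corrected score, at least three library SD, with initial intensity B-score within 5 SD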
#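 System: CHO-K1 cells stably expressing KCNQ1 / Medium: assay buffer for compound exposure, DMSO matched across wells / Reagent: thallium- and potassium-containing depolarizing buffer / Compound: one concentration, matched DMSO / Incubation: 20 min compound pretreatment at room temperature / Measured by: kinetic FluxOR fluorescence, 10 s baseline plus 110 s post-stimulus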
# KCNK3 inh – human KCNK3 channel inhibitors, primary screen, CHO cells, FluxOR thallium flux, B-score. Potassium channel subfamily K member 3 (Homo sapiens), O14649. FluxOR fluorescence; stronger effect = lower value. B-score at 10 µM. 340,000 compounds, 0.84% hits;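 active = B-score under library mean minus 4 SD, starting fluorescence ratio at most library mean plus 5 SD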;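 note: more negative B-score means stronger inhibition of thallium flux through KCNK3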
# KCNK9 inh – KCNK9 potassium channel inhibitors, primary screen, HEK293 cells, thallium flux. Potassium channel subfamily K member 9 (Homo sapiens), Q9NPC2. FluxOR thallium flux fluorescence; stronger effect = lower value. B-score at 10 µM. 310,000 compounds, 1.2% hits. AID 488922, 2010;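 active = ratio B-score over 3 SD below the library mean, with starting fluorescence within 5 SD of its mean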;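 note: negative B-score means less thallium flux so channel inhibition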
# KCNQ1 inh – inhibitors of human KCNQ1 channel, primary screen, cell-based, thallium flux, high-throughput | CHO-K1 KCNQ1, FluxOR thallium flux fluorescence; stronger effect = higher value | B-score at 10 µM | 310,000 compounds, 1.3% hits;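 active = compounds whose thallium flux B-score, printed positive for inhibition, exceeds three library SD while starting fluorescence stays within three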;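 note: channel opened by potassium depolarization with thallium stimulus after 20 min compound exposure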
# Kir21 block – inhibitors of mouse Kir2.1 inward-rectifier potassium channel | Inward rectifier potassium channel 2 (Mus musculus), P35561 | HEK293-Kir2.1, FluxOR thallium flux fluorescence; stronger effect = lower value | B-score at 10 µM | 310,000 compounds, 0.85% hits;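 active = fluorescence ratio B-score at or below minus 3 SD of library scores, with starting-brightness B-score within 2 SD, cut at about -4.2 in these data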;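 note: channel flux triggered by added potassium and thallium sulfate stimulus; B-score of peak minus minimum fluorescence over baseline after thallium stimulus; more negative B-score means stronger Kir2.1 block with less thallium influx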
# hERG rescue – hERG rescue from dofetilide block, primary screen, cell-based, CHO-hERG, FluxOR thallium flux, dofetilide IC70. Voltage-gated inwardly rectifying potassium channel KCNH2 (Homo sapiens), Q12809. dofetilide IC70 present. activation (rescue from dofetilide block), less the hit threshold, % at 10 µM. 310,000 compounds, 0.51% hits;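 active = activation above the mean of controls blocked by dofetilide plus 5 SD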;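 note: thallium influx through hERG after potassium depolarization seen as dye fluorescence rise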
# KCNQ1 block val – KCNQ1 potassium channel inhibitors, confirmation, cell-based, Tl flux, duplicate; shares compounds with KCNQ1 inh; KCNQ1 cell line, FluxOR thallium flux fluorescence; inhibition, % at 10 µM; 1,600 compounds, 93% hits; AID 588353, 2011;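 active = primary screen active, with duplicate mean exceeding buffer control mean plus 3 SD of buffer wells, cut at about 28% in these data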;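 note: 0% = buffer control ratio and 100% = XE991 inhibitor control ratio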
# CHO KCNQ1 ctr – thallium flux effects in parental CHO cells, counter-screen for KCNQ1 inhibitor project, cell-based, Tl flux; shares compounds with KCNQ1 inh; fluorescence ratio (Tl flux) at 10 µM; 1,600 compounds, 21% hits; parental CHO-K1, FluxOR thallium flux fluorescence ratio; stronger effect = lower value; zero means no signal rise above baseline;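 active = mean of duplicate thallium-flux fluorescence ratios in parental host cells more than 5 SD below the buffer control mean, cut at about 0.38 in these data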;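 note: ratio is peak minus minimum fluorescence divided by baseline fluorescence; actives read low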
# KCNQ1 APC inh – KCNQ1 channel inhibitors, confirmation, orthogonal assay, cell-based, automated electrophysiology; shares compounds with KCNQ1 inh; KCNQ1-CHO cells, automated patch clamp current; calls only at 10 µM; 490 compounds, 20% hits;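 active = KCNQ1 current drop exceeding 3 SD of negative control wells, seen in both duplicate runs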;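 note: steady state current during a 2 s step from -80 to +40 mV; negative values mean current inhibition and positive values mean potentiation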
# KCNQ2 inh – KCNQ2 channel inhibition, selectivity assay for KCNQ1 inhibitor project, cell-based; 1,600 compounds, 71% hits; KCNQ2 cells, FluxOR thallium flux fluorescence; shares compounds with KCNQ1 inh; inhibition, % at 10 µM;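 active = mean percent inhibition of the KCNQ2 thallium signal more than 5 SD above the buffer-only control wells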;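 note: KCNQ2 expressed in CHO cells; 0% = buffer control wells and 100% = XE-991 inhibitor control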
# KCNQ1-KCNE1 inh – KCNQ1/KCNE1 channel inhibition, selectivity assay for KCNQ1 inhibitor project, CHO-K1 cells, thallium flux, FluxOR | shares compounds with KCNQ1 inh | FluxOR thallium flux fluorescence | inhibition, % at 10 µM | 1,600 compounds, 77% hits;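 active = mean percent inhibition of duplicate wells above the buffer-only control mean plus 3 SD of those controls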;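 note: 0% = buffer only wells and 100% = XE-991 inhibitor control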
# The depositor's hits bear a star; i = inactive; / = no result given; + = active, no number. Hits are enriched below; roughly 3.7% of the tested compounds scored in any of these assays.
SMILES,KCNQ1 pot,KCNK3 inh,KCNK9 inh,KCNQ1 inh,Kir21 block,hERG rescue,KCNQ1 block val,CHO KCNQ1 ctr,KCNQ2 inh,KCNQ1-KCNE1 inh,others
c1ccc(-c2noc(-c3ccccc3-c3ccccc3)n2)cc1,i,i,i,7*,0.41,-8.1,133.0*,0.401,115.3%*,193.5%*,KCNQ1 APC inh=i
CCOC(=O)C1(Cc2cccc(Cl)c2)CCCN(C(=O)c2cc(C(C)C)nn2C)C1 (centres undefined),i,i,i,i,-2.64,-11.8,/,/,/,/,
O=C1CSc2ccc(C(=O)Nc3cccc(S(=O)(=O)Nc4ccc(Br)cc4)c3)cc2N1,i,i,i,10*,-0.28,-10.0,138.0*,0.331*,100.7%*,188.0%*,
COc1ccccc1NC(=O)C(Sc1ccccc1)c1ccccc1 (centres undefined),i,i,i,10*,0.69,-11.2,83.5*,0.398,112.3%*,88.5%*,
CCCNC(=O)c1onc(CSc2ccccc2)c1C(=O)NCCC,i,i,i,i,0.29,-11.1,/,/,/,/,
Cc1ccc(N=Nc2c(N)[nH]n3c(=O)cc(-c4ccccc4)nc23)cc1,i,i,i,9*,1.02,-11.1,46.0*,0.485,i,87.0%*,
Cc1c(C(=O)NCCC2=CCCCC2)sc2ncnc(N3CCCCC3C)c12 (centres undefined),i,i,i,8*,1.64,-16.8,163.5*,0.327*,150.3%*,+,
Brc1cccc(OCCN2CCCCC2)c1,i,i,i,i,0.18,-5.1,/,/,/,/,
Cc1ccc(OC(=O)c2ccc3nc(C)sc3c2)cc1,i,/,i,i,-0.96,-5.9,/,/,/,/,
CCCCCCCCCn1ccc(=N)cc1,i,i,i,7*,-0.27,-18.2,70.5*,0.486,70.7%*,i,
COc1cc(/C=C/c2nnc3c4ccccc4ncn23)cc(OC)c1OC,i,i,i,6*,-0.88,-5.3,44.0*,0.539,59.7%*,34.0%*,
Cc1c(-c2cccc(NC(=O)c3cccs3)c2)nc2ncccn12,i,i,i,i,-1.94,-19.8,/,/,/,/,
O=C(NC1CCSc2ccccc21)c1cccc(Br)c1 (centres undefined),i,i,i,7*,-0.14,-6.5,31.5*,0.551,82.7%*,33.5%*,
Cc1csc2ncnc(N3CCN(C(=S)Nc4ccc(C(F)(F)F)cc4)CC3)c12,i,i,i,10*,-1.29,-6.5,112.0*,0.471,74.0%*,93.5%*,KCNQ1 APC inh=i
Cc1nccc(-c2cccc(NC(=O)Nc3ccc(Cl)cc3)c2)n1,i,i,i,8*,0.58,-9.4,92.5*,0.517,67.0%*,72.5%*,KCNQ1 APC inh=i
O=S1(=O)CCN(C(CCO)c2cccc(C(F)(F)F)c2)CC1 (centres undefined),i,i,i,i,1.04,-4.1,/,/,/,/,
COc1ccccc1NC(=O)c1cc(Br)ccc1Cl,i,i,i,i,-0.66,-11.2,/,/,/,/,
Cc1cc(NC(=O)COC(=O)c2cc(S(=O)(=O)N3CCOCC3)ccc2N2CCCCC2)no1,i,i,i,i,-0.14,-9.8,/,/,/,/,
COC1=CC(=O)OC(c2ccco2)C1 (centres undefined),/,i,/,/,/,/,/,/,/,/,
Cc1ccc(C)c(S(=O)(=O)N2CCN(C(=O)c3cc(-c4cccs4)nn3-c3ccccc3)CC2)c1,i,i,i,9*,-0.02,-14.6,0.0,0.453,78.7%*,46.5%*,
CCCc1nnc(NC(=O)CCC(=O)N2CCN(C3c4ccccc4-c4ccccc43)CC2)s1,i,i,i,i,0.2,-7.3,/,/,/,/,
O=[N+]([O-])c1ccc(C=NN2CCCCCC2)cc1,/,i,/,/,/,/,/,/,/,/,
CC(C)=CCc1c(O)cc2c(c1O)C(=O)CC(c1ccccc1)O2 (centres undefined),i,i,i,i,0.33,-8.2,/,/,/,/,
CCCCOc1ccc(CN2CCSCC2)cc1,i,i,i,i,0.62,-7.2,/,/,/,/,
Cc1cc(NC(=O)c2cccc3c2C(=O)N(C2CCCCC2)C3)ccc1Br,i,i,i,i,-0.1,-4.7,/,/,/,/,
O=C1c2ccccc2CC1(Cc1ccccc1)Cc1ccccc1,i,i,i,9*,0.11,-9.7,123.5*,0.329*,114.0%*,164.5%*,
CC1CCN(CCCOc2ccc(Cl)cc2Br)CC1,i,i,i,6*,-4.46*,-15.8,41.5*,0.484,i,i,
Cc1ccc(N2CCCC2=O)cc1S(=O)(=O)N1CCOCC1,i,i,i,i,0.19,-9.2,/,/,/,/,
CCOC(=O)c1cc(C#N)c(N2CCCC2)nc1-c1ccccc1,i,i,i,i,-0.45,-1.4,/,/,/,/,
Cc1c(Cl)cccc1NC(=O)CNC(=O)c1ccccc1F,i,i,i,i,0.15,-6.3,/,/,/,/,

# Source: PubChem
